pIC50: −log10 of the molar value. In brackets after ≈: the same amount, converted by molar mass.
Tested on: Mycobacterium tuberculosis
Experiment: Antitubercular activity against Mycobacterium tuberculosis H37Rv infected in BALB/c mouse assessed as ratio of lung CFU for compound to lung CFU for PA-824 at 100 mg/kg, po daily for 5 days a week for 3 weeks
Assay type: functional
Settings: not given
In the case of N#Cc1ccc(-c2ccc(CO[C@@H]3COc4nc([N+](=O)[O-])cn4C3)cc2)cc1, the “fold change (FC)” value was 3.6. With COc1c(F)cc(F)cc1-c1ccc(CO[C@@H]2COc3nc([N+](=O)[O-])cn3C2)cc1 the “fold change (FC)” value was 0.4. In the case of O=[N+]([O-])c1cn2c(n1)OC[C@@H](OCc1ccc(-c3ccc(C(F)(F)F)cc3)cc1)C2, the “fold change (FC)” value was 72. For CCOc1ccccc1-c1ccc(CO[C@@H]2COc3nc([N+](=O)[O-])cn3C2)cc1, the “fold change (FC)” value was 0.15. For COc1ccc(-c2ccc(CO[C@@H]3COc4nc([N+](=O)[O-])cn4C3)cc2)cc1F, the “fold change (FC)” value was 0.02. For O=[N+]([O-])c1cn2c(n1)OC[C@@H](OCc1ccc(-c3ccc(OC(F)(F)F)cc3)cc1)C2, the “fold change (FC)” value was greater than 205. With O=[N+]([O-])c1cn2c(n1)OC[C@@H](OCc1ccc(-c3ccc(OC(F)(F)F)c(Cl)c3)cc1)C2 the “fold change (FC)” value was 281. For O=[N+]([O-])c1cn2c(n1)OC[C@@H](OCc1ccc(-c3ccc(F)cc3)cc1)C2, the “fold change (FC)” value was 3.

Tested on: Vero
Experiment: Cytotoxicity against african green monkey Vero cells after 72 hrs by MTS assay
Assay type: cell-based
Settings: Chlorocebus sabaeus
How it was run: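 VERO cells (CCL-81), 72 h exposure, tetrazolium dye read-out.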
N#Cc1ccc(-c2ccc(CO[C@@H]3COc4nc([N+](=O)[O-])cn4C3)cc2)cc1 gave a pIC50 of less than 3.90. In the case of COc1c(F)cc(F)cc1-c1ccc(CO[C@@H]2COc3nc([N+](=O)[O-])cn3C2)cc1, the pIC50 was less than 3.90. For O=[N+]([O-])c1cn2c(n1)OC[C@@H](OCc1ccc(-c3ccc(C(F)(F)F)cc3)cc1)C2, the pIC50 was less than 3.90. Work on CCOc1ccccc1-c1ccc(CO[C@@H]2COc3nc([N+](=O)[O-])cn3C2)cc1 yielded a pIC50 of less than 3.90. Work on COc1ccc(-c2ccc(CO[C@@H]3COc4nc([N+](=O)[O-])cn4C3)cc2)cc1F yielded a pIC50 of less than 3.90. O=[N+]([O-])c1cn2c(n1)OC[C@@H](OCc1ccc(-c3ccc(OC(F)(F)F)cc3)cc1)C2 showed a pIC50 of less than 3.90. Work on O=[N+]([O-])c1cn2c(n1)OC[C@@H](OCc1ccc(-c3ccc(OC(F)(F)F)c(Cl)c3)cc1)C2 yielded a pIC50 of less than 3.90. Work on O=[N+]([O-])c1cn2c(n1)OC[C@@H](OCc1ccc(-c3ccc(F)cc3)cc1)C2 yielded a pIC50 of less than 3.90.

Tested on: not listed separately
Experiment: Metabolic stability in pooled human liver microsomes assessed as compound remaining after 1 hr by LC-MS-MS
Assay type: ADME, Microsome
Settings: read-out: Stability
How it was run: (§1)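 Test compound at 1 μM with pooled CD-1 mouse or human liver microsomes (0.5 mg/mL protein) and NADPH-regenerating system (3.3 mM MgCl2, 3.3 mM G6P, 0.4 U/mL G6PD, 1.3 mM NADP+) in 75 mM phosphate, pH 7.4, 0.5% DMSO, 37 °C. Stopped at 0 and 60 min with MeCN containing metoprolol internal standard. LC-MS/MS (ESI, SRM), duplicates. % remaining = 100 × mean peak-area ratio at 60 min / at 0 min.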
For N#Cc1ccc(-c2ccc(CO[C@@H]3COc4nc([N+](=O)[O-])cn4C3)cc2)cc1, the remaining at 1 h was 95%. Work on COc1c(F)cc(F)cc1-c1ccc(CO[C@@H]2COc3nc([N+](=O)[O-])cn3C2)cc1 yielded a remaining at 1 h of 72%. In the case of O=[N+]([O-])c1cn2c(n1)OC[C@@H](OCc1ccc(-c3ccc(C(F)(F)F)cc3)cc1)C2, the remaining at 1 h was 60%. In the case of CCOc1ccccc1-c1ccc(CO[C@@H]2COc3nc([N+](=O)[O-])cn3C2)cc1, the remaining at 1 h was 50%. Work on COc1ccc(-c2ccc(CO[C@@H]3COc4nc([N+](=O)[O-])cn4C3)cc2)cc1F yielded a remaining at 1 h of 80%. Work on O=[N+]([O-])c1cn2c(n1)OC[C@@H](OCc1ccc(-c3ccc(OC(F)(F)F)c(Cl)c3)cc1)C2 yielded a remaining at 1 h of 90%. Work on O=[N+]([O-])c1cn2c(n1)OC[C@@H](OCc1ccc(-c3ccc(F)cc3)cc1)C2 yielded a remaining at 1 h of 75%.

Tested on: Mycobacterium tuberculosis
Experiment: Antitubercular activity against Mycobacterium tuberculosis H37Rv infected in BALB/c mouse measured per mouse at 100 mg/kg, po daily for 5 days a week for 3 weeks
Assay type: functional
Settings: not given
In the case of N#Cc1ccc(-c2ccc(CO[C@@H]3COc4nc([N+](=O)[O-])cn4C3)cc2)cc1, the CFU was 4500. COc1c(F)cc(F)cc1-c1ccc(CO[C@@H]2COc3nc([N+](=O)[O-])cn3C2)cc1 showed a CFU of 200000. O=[N+]([O-])c1cn2c(n1)OC[C@@H](OCc1ccc(-c3ccc(C(F)(F)F)cc3)cc1)C2 gave a CFU of 1100. Compound CCOc1ccccc1-c1ccc(CO[C@@H]2COc3nc([N+](=O)[O-])cn3C2)cc1 has a CFU of 540000. Work on COc1ccc(-c2ccc(CO[C@@H]3COc4nc([N+](=O)[O-])cn4C3)cc2)cc1F yielded a CFU of 850000. With O=[N+]([O-])c1cn2c(n1)OC[C@@H](OCc1ccc(-c3ccc(OC(F)(F)F)cc3)cc1)C2 the CFU was less than 2. For O=[N+]([O-])c1cn2c(n1)OC[C@@H](OCc1ccc(-c3ccc(OC(F)(F)F)c(Cl)c3)cc1)C2, the CFU was 6.4. In the case of O=[N+]([O-])c1cn2c(n1)OC[C@@H](OCc1ccc(-c3ccc(F)cc3)cc1)C2, the CFU was 5400.

Tested on: not listed separately
Experiment: Metabolic stability in pooled CD1 mouse liver microsomes assessed as compound remaining after 1 hr by LC-MS-MS
Assay type: ADME, Microsome
Settings: read-out: Stability
How it was run: as §1
In the case of N#Cc1ccc(-c2ccc(CO[C@@H]3COc4nc([N+](=O)[O-])cn4C3)cc2)cc1, the remaining at 1 h was 58%. For COc1c(F)cc(F)cc1-c1ccc(CO[C@@H]2COc3nc([N+](=O)[O-])cn3C2)cc1, the remaining at 1 h was 2%. O=[N+]([O-])c1cn2c(n1)OC[C@@H](OCc1ccc(-c3ccc(C(F)(F)F)cc3)cc1)C2 showed a remaining at 1 h of 85%. With CCOc1ccccc1-c1ccc(CO[C@@H]2COc3nc([N+](=O)[O-])cn3C2)cc1 the remaining at 1 h was 0.2%. For COc1ccc(-c2ccc(CO[C@@H]3COc4nc([N+](=O)[O-])cn4C3)cc2)cc1F, the remaining at 1 h was 50%. Work on O=[N+]([O-])c1cn2c(n1)OC[C@@H](OCc1ccc(-c3ccc(OC(F)(F)F)c(Cl)c3)cc1)C2 yielded a remaining at 1 h of 84%. In the case of O=[N+]([O-])c1cn2c(n1)OC[C@@H](OCc1ccc(-c3ccc(F)cc3)cc1)C2, the remaining at 1 h was 55%.

Tested on: Mycobacterium tuberculosis
Experiment: Antitubercular activity against Mycobacterium tuberculosis H37Rv in anaerobic condition after 7 days by low oxygen recovery assay
Assay type: functional
Settings: 168 h
N#Cc1ccc(-c2ccc(CO[C@@H]3COc4nc([N+](=O)[O-])cn4C3)cc2)cc1 gave an MIC of 0.58 µM (≈ 0.218 µg/mL). COc1c(F)cc(F)cc1-c1ccc(CO[C@@H]2COc3nc([N+](=O)[O-])cn3C2)cc1 gave an MIC of 0.86 µM (≈ 0.359 µg/mL). Work on O=[N+]([O-])c1cn2c(n1)OC[C@@H](OCc1ccc(-c3ccc(C(F)(F)F)cc3)cc1)C2 yielded an MIC of 1.4 µM (≈ 0.587 µg/mL). Work on CCOc1ccccc1-c1ccc(CO[C@@H]2COc3nc([N+](=O)[O-])cn3C2)cc1 yielded an MIC of 0.82 µM (≈ 0.324 µg/mL). Compound COc1ccc(-c2ccc(CO[C@@H]3COc4nc([N+](=O)[O-])cn4C3)cc2)cc1F has an MIC of 1.9 µM (≈ 0.759 µg/mL). O=[N+]([O-])c1cn2c(n1)OC[C@@H](OCc1ccc(-c3ccc(OC(F)(F)F)cc3)cc1)C2 showed an MIC of 1.3 µM (≈ 0.566 µg/mL). O=[N+]([O-])c1cn2c(n1)OC[C@@H](OCc1ccc(-c3ccc(OC(F)(F)F)c(Cl)c3)cc1)C2 showed an MIC of 0.9 µM (≈ 0.423 µg/mL). Compound O=[N+]([O-])c1cn2c(n1)OC[C@@H](OCc1ccc(-c3ccc(F)cc3)cc1)C2 has an MIC of 1.4 µM (≈ 0.517 µg/mL).

Tested on: Mycobacterium tuberculosis
Experiment: Antitubercular activity against Mycobacterium tuberculosis H37Rv in aerobic condition after 7 days by microplate alamar blue assay
Assay type: functional
Settings: 168 h
How it was run: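 M. tuberculosis H37Rv, replicating culture; 8-day microplate assay with Alamar blue added on day 7 to read growth. […] Mean of at least two independent determinations ± SD.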
For N#Cc1ccc(-c2ccc(CO[C@@H]3COc4nc([N+](=O)[O-])cn4C3)cc2)cc1, the MIC was 0.025 µM (≈ 0.00941 µg/mL). In the case of COc1c(F)cc(F)cc1-c1ccc(CO[C@@H]2COc3nc([N+](=O)[O-])cn3C2)cc1, the MIC was 0.04 µM (≈ 0.0167 µg/mL). O=[N+]([O-])c1cn2c(n1)OC[C@@H](OCc1ccc(-c3ccc(C(F)(F)F)cc3)cc1)C2 showed an MIC of 0.03 µM (≈ 0.0126 µg/mL). Compound CCOc1ccccc1-c1ccc(CO[C@@H]2COc3nc([N+](=O)[O-])cn3C2)cc1 has an MIC of 0.03 µM (≈ 0.0119 µg/mL). For COc1ccc(-c2ccc(CO[C@@H]3COc4nc([N+](=O)[O-])cn4C3)cc2)cc1F, the MIC was 0.04 µM (≈ 0.016 µg/mL). O=[N+]([O-])c1cn2c(n1)OC[C@@H](OCc1ccc(-c3ccc(OC(F)(F)F)cc3)cc1)C2 showed an MIC of 0.035 µM (≈ 0.0152 µg/mL). O=[N+]([O-])c1cn2c(n1)OC[C@@H](OCc1ccc(-c3ccc(OC(F)(F)F)c(Cl)c3)cc1)C2 showed an MIC of 0.03 µM (≈ 0.0141 µg/mL). Work on O=[N+]([O-])c1cn2c(n1)OC[C@@H](OCc1ccc(-c3ccc(F)cc3)cc1)C2 yielded an MIC of 0.015 µM (≈ 0.00554 µg/mL).
